Source: ChEMBL document CHEMBL5149984, “Discovery of HN37 as a Potent and Chemically Stable Antiepileptic Drug Candidate” (J Med Chem, 2021)

How the values were obtained:
[1] = biological target: Potassium voltage-gated channel subfamily KQT member 2 (Rattus norvegicus) (UniProt O88943); assay: Agonist activity at rat Kv7.2 channel expressed in CHO cells assessed as shift of half voltage of maximal activation at 10 uM by whole cell patch clamp based electrophysiological method; settings: filed as agonist
In short: (§1)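 Rat KCNQ2 cotransfected with EGFP plasmid by Lipofectamine 3000 into CHO cells (DMEM/F12, 10% FBS; split 24 h before transfection). Whole-cell recording at room temperature. Pipette: 145 mM KCl, 1 mM MgCl2, 5 mM EGTA, 10 mM HEPES, 5 mM MgATP, pH 7.3. Bath, constantly perfused: 140 mM NaCl, 5 mM KCl, 2 mM CaCl2, 1.5 mM MgCl2, 10 mM glucose, 10 mM HEPES, pH 7.4. Signals filtered at 1 kHz. Compound at 10 μM. I/I0 is outward current amplitude with over without compound. ΔV1/2 is the shift in V1/2 from Boltzmann fits of activation curves. Mean ± SEM.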

[2] = biological target: Potassium voltage-gated channel subfamily KQT member 2 (Rattus norvegicus) (UniProt O88943); assay: Agonist activity at rat Kv7.2 channel expressed in CHO cells assessed as amplitude change of outward current at 10 uM by whole cell patch clamp based electrophysiological method; settings: filed as agonist; in short: as §1
[3] = biological target: Potassium voltage-gated channel subfamily KQT member 2 (Rattus norvegicus, UniProt O88943); assay: Agonist activity at rat KCNQ2 channel expressed in CHO cells by patch clamp method; format: cell-based
In short: (§2)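 Whole-cell patch clamp at room temperature on CHO cells (DMEM/F12, 10% FBS) transiently co-transfected with EGFP and hKCNQ1, rKCNQ2, rKCNQ3 A278T, hKCNQ4 or hKCNQ5; KCNQ2/3 at 1:1 cDNA ratio. Pipette solution 145 mM KCl, 5 mM MgATP, pH 7.3; bath 140 mM NaCl, 5 mM KCl, pH 7.4, under perfusion. V1/2 from Boltzmann fits; I/I0 is current amplitude with versus without compound; n = 4−6.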

[4] = biological target: Potassium voltage-gated channel subfamily KQT member 2/member 3 (Rattus norvegicus, UniProt O88943+O88944); assay: Agonist activity at rat KCNQ2/3 channel expressed in CHO cells by patch clamp method; format: cell-based; in short: as §2
Mus musculus [5] = assay: Anticonvulsant activity in po dosed MES induced Kunming mouse model of seizure; format: functional
In short: (§3)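 MES test in male KM mice. Compounds freshly suspended in 0.5% CMC-Na and given by gavage at 20 mL/kg; 160 V stimulus through ear clips. Protection scored as absence of hindlimb tonic extension; time course at 0.25, 0.5, 1 and 2 h, otherwise tested at 1 h. ED50 from dose−response by nonlinear regression; Fisher's exact test versus vehicle.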

Mus musculus [6] = organism: Mus musculus; assay: Anticonvulsant activity in MES induced Kunming mouse model of seizure assessed as EC50 in plasma; format: functional, organism-based
In short: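 After the MES test in KM mice (oral dosing in 0.5% CMC-Na, 1 h), animals were killed immediately and plasma and brain concentrations were measured by LC−MS/MS. EC50 from concentration−response curves of protection against plasma concentration, by nonlinear regression.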

[7] = Neurotoxicity in po dosed Kunming mouse assessed as motor impairment after 1 hr by rotarod test; format: toxicity, organism-based; settings: in vivo
In short: (§4)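 Male KM mice dosed intragastrically with compound freshly suspended in 0.5% CMC-Na. Rotarod performance scored 1 h after dosing as the fraction of animals showing motor impairment. Fisher's exact test versus vehicle; TD50 from nonlinear dose−response fit.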

[8] = Neurotoxicity in Kunming mouse assessed as motor impairment rate at 60 mg/kg, po after 1 hr by rotarod test; format: toxicity, organism-based; settings: in vivo; in short: as §4
Mus musculus [9] = organism: Mus musculus; assay: Anticonvulsant activity in Kunming mouse assessed as reduction in MES-induced seizure after 1 hr; format: functional; in short: as §3
Mus musculus [10] = organism: Mus musculus; assay: Anticonvulsant activity in Kunming mouse assessed as reduction in Sc-PTZ induced seizure after 1 hr; format: functional
In short: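 sc-PTZ test in male KM mice. Compound suspended in 0.5% CMC-Na and given orally 1 h before PTZ (freshly dissolved in normal saline, 100 mg/kg). Protection against clonic seizures scored; ED50 by nonlinear regression.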

Mus musculus [11] = organism: Mus musculus; assay: Anticonvulsant activity in C57BL/6 mouse 6 Hz seizure model at 32 mA measured after 1 hr; format: functional
Mus musculus [12] = organism: Mus musculus; assay: Anticonvulsant activity in C57BL/6 mouse 6 Hz seizure model at 44 mA measured after 1 hr; format: functional
[13] = Clearance in Kunming mouse plasma at 2 mg/kg, iv measured upto 24 hrs by LC-MS/MS method; format: ADME, organism-based
In short: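 Male KM mice fasted 12 h before and 2 h after iv dosing at 2 mg/kg (oral formulation of 5% DMSO/5% Tween 80/saline diluted with saline containing 1% Tween 80); n = 3 per time point. Blood from the retro-orbital venous plexus at 0.083–24 h; plasma extracted with acetonitrile plus internal standard and analysed by LC−MS/MS.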

[14] = Cmax in Sprague-Dawley rat at 20 mg/kg, po measured upto 24 hrs by LC-MS/MS method; format: ADME, organism-based; design: time < 24 hrs, dose 20 mg/kg, route po; settings: in vivo
In short: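 Male SD rats (180−220 g) dosed orally at 2, 6 or 20 mg/kg in escalating fashion, handled as in the mouse study: 12 h fast, acetonitrile extraction of plasma, LC−MS/MS quantification. AUC0−t by trapezoidal method to the last measurable concentration.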

[15] = Cmax in Sprague-Dawley rat brain at 6 mg/kg, po measured upto 24 hrs by LC-MS/MS method; format: ADME, organism-based; design: time < 24 hrs, dose 6 mg/kg, route po
In short: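 Male SD rats (180−220 g) given single oral doses of 2, 6 and 20 mg/kg; handled as in the mouse PK study (fasted 12 h before and 2 h after dosing, 5% DMSO/5% Tween 80/90% saline formulation). In a separate 6 mg/kg p.o. set, blood and brain were sampled together. Plasma and brain levels by LC−MS/MS.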

CYP3A4 = CYP3A4 (Homo sapiens, UniProt P08684); assay: Inhibition of human liver microsome CYP3A4 at 0.10 to 50 uM preincubated with NADPH for 0.5 hrs followed by substrate addition by LC-MS/MS method relative to control; format: ADME; settings: liver microsomes, dose 0.1-50 µM
In short: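 Human liver microsomes preincubated 0.5 h with 0.10−50 μM compound, with or without NADPH, then CYP-specific probe substrates added (CYP3A4 with midazolam 1′-hydroxylation and with testosterone 6β-hydroxylation). Metabolites quantified by LC−MS/MS; % activity remaining computed against no-compound control. IC50 fitted by Probit model; ratio = IC50(−NADPH)/IC50(+NADPH).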

[16] = biological target: Potassium voltage-gated channel subfamily KQT member 5 (Homo sapiens) (UniProt Q9NR82); assay: Agonist activity at human KCNQ5 channel expressed in CHO cells assessed as amplitude change of outward current at 0.1 uM by patch clamp method; format: cell-based; settings: filed as agonist; in short: as §2
[17] = Drug concentration in Kunming mouse plasma at 5 mg/kg; format: ADME, organism-based; settings: in vivo
In short: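 Male KM mice (18−24 g) fasted 12 h before and 2 h after dosing, given 5 mg/kg orally in 5% DMSO/5% Tween 80/90% normal saline (n = 3 per time point). Aortic blood taken at 0.25–24 h and whole brain collected. Acetonitrile extraction with internal standard, then LC−MS/MS. Bioavailability calculated against the 2 mg/kg i.v. arm.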

[18] = Ratio of drug concentration in brain to plasma of MES induced Kunming mouse model of seizure

Sequence of Potassium voltage-gated channel subfamily KQT member 2 (Rattus norvegicus) (O88943 whole entry, the tested form may be a part): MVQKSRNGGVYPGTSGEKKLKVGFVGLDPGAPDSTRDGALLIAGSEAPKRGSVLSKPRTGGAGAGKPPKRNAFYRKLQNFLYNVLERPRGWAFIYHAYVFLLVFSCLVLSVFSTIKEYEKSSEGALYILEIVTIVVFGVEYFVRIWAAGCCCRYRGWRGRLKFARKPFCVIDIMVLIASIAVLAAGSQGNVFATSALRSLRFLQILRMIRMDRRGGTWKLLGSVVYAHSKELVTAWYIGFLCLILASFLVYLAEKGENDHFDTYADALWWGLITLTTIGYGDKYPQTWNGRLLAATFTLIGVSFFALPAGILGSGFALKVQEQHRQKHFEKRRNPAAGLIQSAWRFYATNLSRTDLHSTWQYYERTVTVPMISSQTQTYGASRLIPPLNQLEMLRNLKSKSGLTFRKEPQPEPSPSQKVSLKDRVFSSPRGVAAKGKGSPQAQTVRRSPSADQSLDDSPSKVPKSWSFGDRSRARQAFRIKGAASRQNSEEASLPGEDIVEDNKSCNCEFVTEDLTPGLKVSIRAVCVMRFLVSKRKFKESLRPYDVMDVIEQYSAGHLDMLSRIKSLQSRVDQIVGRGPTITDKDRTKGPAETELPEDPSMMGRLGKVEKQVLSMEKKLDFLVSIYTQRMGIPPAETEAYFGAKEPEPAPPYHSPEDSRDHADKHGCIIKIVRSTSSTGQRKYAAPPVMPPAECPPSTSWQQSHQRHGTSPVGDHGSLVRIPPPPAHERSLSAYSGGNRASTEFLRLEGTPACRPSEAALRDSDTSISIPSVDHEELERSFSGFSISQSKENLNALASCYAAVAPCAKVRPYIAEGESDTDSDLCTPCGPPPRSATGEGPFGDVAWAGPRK
Sequence of Potassium voltage-gated channel subfamily KQT member 2 (O88943 whole entry, the tested form may be a part): as above
Sequence of Potassium voltage-gated channel subfamily KQT member 2/member 3 (O88943 whole entry): as the sequence (O88943 whole entry, the tested form may be a part) above
Sequence of Potassium voltage-gated channel subfamily KQT member 2/member 3 (O88944 whole entry): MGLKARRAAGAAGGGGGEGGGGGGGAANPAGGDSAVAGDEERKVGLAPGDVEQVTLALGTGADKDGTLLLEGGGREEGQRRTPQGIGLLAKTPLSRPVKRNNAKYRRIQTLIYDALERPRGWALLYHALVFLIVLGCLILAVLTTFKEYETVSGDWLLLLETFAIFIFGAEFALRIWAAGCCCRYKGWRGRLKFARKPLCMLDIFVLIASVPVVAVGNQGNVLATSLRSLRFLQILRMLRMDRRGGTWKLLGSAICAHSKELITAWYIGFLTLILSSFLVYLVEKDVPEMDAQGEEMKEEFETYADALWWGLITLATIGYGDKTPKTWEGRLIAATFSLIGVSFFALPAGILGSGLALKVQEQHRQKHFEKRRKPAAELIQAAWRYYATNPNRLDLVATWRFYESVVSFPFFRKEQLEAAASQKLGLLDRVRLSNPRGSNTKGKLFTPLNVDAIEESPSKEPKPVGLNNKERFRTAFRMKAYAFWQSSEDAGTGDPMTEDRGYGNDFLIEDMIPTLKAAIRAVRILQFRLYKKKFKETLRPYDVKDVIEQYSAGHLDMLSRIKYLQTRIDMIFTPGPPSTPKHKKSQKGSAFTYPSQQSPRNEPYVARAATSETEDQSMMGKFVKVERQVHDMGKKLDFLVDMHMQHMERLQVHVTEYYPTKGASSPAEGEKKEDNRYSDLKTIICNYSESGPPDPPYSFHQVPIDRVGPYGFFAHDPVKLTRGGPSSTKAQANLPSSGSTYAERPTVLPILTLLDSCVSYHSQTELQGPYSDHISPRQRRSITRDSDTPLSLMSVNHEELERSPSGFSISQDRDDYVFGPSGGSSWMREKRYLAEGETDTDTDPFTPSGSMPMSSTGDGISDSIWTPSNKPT
Sequence of Potassium voltage-gated channel subfamily KQT member 5 (Homo sapiens) (Q9NR82 whole entry): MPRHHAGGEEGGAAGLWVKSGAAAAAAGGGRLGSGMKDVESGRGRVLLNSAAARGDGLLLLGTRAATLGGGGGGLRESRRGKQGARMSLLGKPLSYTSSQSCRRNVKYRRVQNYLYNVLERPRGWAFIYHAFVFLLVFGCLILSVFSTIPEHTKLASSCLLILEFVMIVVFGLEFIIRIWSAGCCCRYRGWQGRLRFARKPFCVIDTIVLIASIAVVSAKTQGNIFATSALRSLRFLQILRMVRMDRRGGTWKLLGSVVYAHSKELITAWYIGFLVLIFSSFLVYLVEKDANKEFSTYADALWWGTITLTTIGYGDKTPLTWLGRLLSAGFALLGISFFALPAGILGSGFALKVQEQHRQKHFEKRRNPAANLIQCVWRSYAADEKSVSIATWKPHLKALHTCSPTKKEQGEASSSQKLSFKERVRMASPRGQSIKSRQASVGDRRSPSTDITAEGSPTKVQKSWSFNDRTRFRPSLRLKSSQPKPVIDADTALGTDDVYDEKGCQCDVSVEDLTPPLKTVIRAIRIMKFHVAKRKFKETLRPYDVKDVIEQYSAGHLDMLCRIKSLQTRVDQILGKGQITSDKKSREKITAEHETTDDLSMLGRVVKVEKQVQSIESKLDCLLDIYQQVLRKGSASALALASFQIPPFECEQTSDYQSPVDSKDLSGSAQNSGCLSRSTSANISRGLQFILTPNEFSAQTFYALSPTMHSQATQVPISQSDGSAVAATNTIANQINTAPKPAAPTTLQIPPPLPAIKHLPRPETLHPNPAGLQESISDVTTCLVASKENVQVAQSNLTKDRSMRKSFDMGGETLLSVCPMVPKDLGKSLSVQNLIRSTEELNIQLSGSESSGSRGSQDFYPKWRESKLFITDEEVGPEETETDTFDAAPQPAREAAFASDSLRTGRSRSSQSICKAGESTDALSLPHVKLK
Sequence of CYP3A4 (P08684 whole entry): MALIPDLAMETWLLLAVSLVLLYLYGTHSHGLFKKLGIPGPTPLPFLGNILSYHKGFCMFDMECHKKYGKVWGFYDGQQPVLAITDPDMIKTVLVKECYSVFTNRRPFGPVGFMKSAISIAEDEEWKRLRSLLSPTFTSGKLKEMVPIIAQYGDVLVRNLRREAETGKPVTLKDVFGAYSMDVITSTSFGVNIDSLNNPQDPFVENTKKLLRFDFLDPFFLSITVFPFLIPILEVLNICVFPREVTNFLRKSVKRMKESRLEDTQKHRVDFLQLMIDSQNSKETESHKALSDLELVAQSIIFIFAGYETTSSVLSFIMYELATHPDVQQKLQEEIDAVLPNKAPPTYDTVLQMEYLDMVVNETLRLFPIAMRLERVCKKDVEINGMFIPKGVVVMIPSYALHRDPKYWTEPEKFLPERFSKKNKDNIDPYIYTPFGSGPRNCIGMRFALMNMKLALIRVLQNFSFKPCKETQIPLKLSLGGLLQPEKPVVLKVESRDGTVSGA

SMILES | Activity [1] [mV] | Activity [2] | EC50 [3] [nM] | EC50 [4] [nM] | ED50 (Mus musculus [5]) [mg/kg] | EC50 (Mus musculus [6]) [nM] | TD50 at 1 h ([7]; Kunming) [mg/kg] | Activity ([7]; po, 1 h, DDE = dose-dependent effect) | Activity [8] | ED50 (Mus musculus [9]) [mg/kg] | ED50 (Mus musculus [10]) [mg/kg] | ED50 (Mus musculus [11]) [mg/kg] | ED50 (Mus musculus [12]) [mg/kg] | clearance [13] [mL/min/kg] | Cmax [14] [ng/mL] | Cmax [15] [ng/mL] | inhibition at 0.5 h, up to 50 µM (CYP3A4) [%] | Activity [16] | concentration [17] [nM] | Kp [18]
CCOC(=O)Nc1ccc(NCc2ccc(F)cc2)cc1N [EZOGABINE] | -33.2 | 1.79 | 2040 | 4150 | 38.6 | 20000 | 188 | Dde | Non-Toxic | 38.6 | > 56 | 65.9 | 102 |  |  |  |  |  |  | 
C#CCN(Cc1ccc(F)cc1)c1cc(C)c(NC(=O)OC)c(C)c1 | -38.5 | 4.75 | 37 | 33.1 | 1.9 | 50 |  |  | Non-Toxic | 1.9 | 9.8 | 16.8 | 29.9 | 61.3 | 323 | 578 | < 25 | 3.14 | 110 | 1.4
